Reference: ChEMBL document CHEMBL1148735, “4-Substituted trinems as broad spectrum beta-lactamase inhibitors: structure-based design, synthesis, and biological activity” (J Med Chem, 2007)

Assays:
[1] = biological target: T1, Beta-lactamase SHV-1 (Escherichia coli, UniProt P0AD63); experiment: Inhibition of Escherichia coli SHV1
T1 sequence (P0AD63 whole entry): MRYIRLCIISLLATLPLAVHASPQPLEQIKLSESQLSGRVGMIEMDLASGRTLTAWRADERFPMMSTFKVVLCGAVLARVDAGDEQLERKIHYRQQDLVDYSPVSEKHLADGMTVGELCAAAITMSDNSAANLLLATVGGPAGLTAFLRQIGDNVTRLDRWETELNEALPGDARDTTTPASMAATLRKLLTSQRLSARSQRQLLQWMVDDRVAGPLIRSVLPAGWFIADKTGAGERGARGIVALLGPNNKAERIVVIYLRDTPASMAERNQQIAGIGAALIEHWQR
Outline: (§1)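 Recombinant β-lactamase, expressed in the pET system without its signal peptide and carrying an N-terminal His6 tag, purified on Ni-NTA. Inhibitor made as a 50 mM DMSO stock, then diluted in 50 mM phosphate pH 7 with 10% DMSO final. Enzyme and inhibitor preincubated 10 min at 37 °C. Started with prewarmed nitrocefin; A490 read every 30 s for 10 min at 37 °C.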

[2] = biological target: Beta-lactamase (Enterobacter cloacae, UniProt P05364); experiment: Inhibition of Enterobacter cloacae AmpC
[3] = biological target: Beta-lactamase TEM (Escherichia coli, UniProt P62593); experiment: Inhibition of Escherichia coli TEM1; outline: as §1
Chain of Beta-lactamase TEM (P62593 whole entry): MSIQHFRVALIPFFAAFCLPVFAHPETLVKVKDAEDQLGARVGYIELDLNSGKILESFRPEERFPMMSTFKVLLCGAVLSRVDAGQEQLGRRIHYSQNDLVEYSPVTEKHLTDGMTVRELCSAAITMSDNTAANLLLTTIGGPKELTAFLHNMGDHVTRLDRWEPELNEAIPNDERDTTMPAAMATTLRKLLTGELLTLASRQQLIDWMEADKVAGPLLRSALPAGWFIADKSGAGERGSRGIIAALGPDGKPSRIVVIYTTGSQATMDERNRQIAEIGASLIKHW

Chain of Beta-lactamase (P05364 whole entry): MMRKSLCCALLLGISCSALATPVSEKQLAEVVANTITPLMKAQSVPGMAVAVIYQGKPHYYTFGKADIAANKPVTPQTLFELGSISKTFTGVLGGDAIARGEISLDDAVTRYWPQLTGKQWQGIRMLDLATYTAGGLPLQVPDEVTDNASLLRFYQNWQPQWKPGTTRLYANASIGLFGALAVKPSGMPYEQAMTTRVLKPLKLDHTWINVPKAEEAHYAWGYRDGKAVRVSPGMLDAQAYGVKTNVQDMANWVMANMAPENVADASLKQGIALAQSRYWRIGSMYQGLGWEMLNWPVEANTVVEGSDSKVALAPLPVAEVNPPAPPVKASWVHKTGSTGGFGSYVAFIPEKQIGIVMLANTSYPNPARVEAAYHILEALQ

Structure (SMILES)	IC50 [1] [nM]	IC50 [2] [nM]	IC50 [3] [nM]
C/C=C1/C(=O)N2C(C(=O)O)=C3[C@@H](OCCCC)CCC[C@@H]3[C@H]12	206	720	32
C/C=C1/C(=O)N2C(C(=O)O)=C3[C@@H](OCC)CCC[C@@H]3[C@H]12	385	229	57
C/C=C1/C(=O)N2C(C(=O)O)=C3[C@@H](OCCC#N)CCC[C@@H]3[C@H]12	152	209	18
C/C=C1/C(=O)N2C(C(=O)O)=C3[C@@H](OC(C)C)CCC[C@@H]3[C@H]12	340	341	39
C/C=C1/C(=O)N2C(C(=O)O)=C3[C@@H](CCC[C@H]3OCCCC)[C@H]12	219	430	12
C/C=C1/C(=O)N2C(C(=O)O)=C3[C@@H](OCCF)CCC[C@@H]3[C@H]12	148	1020	21
C/C=C1/C(=O)N2C(C(=O)O)=C3[C@@H](CCC[C@H]3OCC)[C@H]12	284	295	22
